# An excerpt weighted towards active compounds, which were near 2.3% of everything screened.
# PAFAH2 FP inh = PAFAH2 (human) inhibition. Q99487. recombinant PAFAH2, FP-rhodamine activity probe, fluorescence polarization. inhibition, % at 3.39 µM. 340,000 tested, 0.99% active;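 active = inhibition above the mean over all tested compounds plus 3 SD, cut at about 30% in these data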;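 note: inhibitors block probe labeling of enzyme so polarization drops; 0% = enzyme with DMSO and 100% = wells lacking PAFAH2 protein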
# TDP2 absorb = TDP2 (human) inhibition, absorbance primary screen; recombinant TDP2, T5PNP hydrolysis, p-nitrophenol absorbance 415 nm; inhibition, % at 12.8 µM; 370,000 tested, 0.34% active; AID 720702;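 active = inhibition above the mean of all tested compounds plus 3 SD, set per campaign, cut at about 25% in these data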;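 note: 0% = DMSO with enzyme and 100% = buffer with substrate but no TDP2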
#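 Read-out basis: percent inhibition. System: recombinant human TDP2. Buffer or medium: Mg2+-containing Tris-HCl buffer, pH 7.5. Repeats: single replicate. Timing: reaction 2 h, 37 °C. Benchmarks: high control without enzyme, low control DMSO plus TDP2. Probe or stimulus: 5 mM T5PNP. Doses: 12.8 µM only. Measured by: epi absorbance of p-nitrophenol freed from T5PNP by hydrolysis.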
# PAFAH1B3 inh = PAFAH1B3 (human) inhibition | Q15102 | 340,000 tested, 0.28% active | AID 492972 | inhibition, % at 3.39 µM | recombinant PAFAH1B3, FP-rhodamine probe, fluorescence polarization;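 active = inhibition above the screen-wide average of all tested compounds plus 3 SD, cut at about 25% in these data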;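 note: 0% = enzyme with DMSO only and 100% = wells lacking PAFAH1B3 protein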
# Target sequence (Q15102 whole entry, looked up): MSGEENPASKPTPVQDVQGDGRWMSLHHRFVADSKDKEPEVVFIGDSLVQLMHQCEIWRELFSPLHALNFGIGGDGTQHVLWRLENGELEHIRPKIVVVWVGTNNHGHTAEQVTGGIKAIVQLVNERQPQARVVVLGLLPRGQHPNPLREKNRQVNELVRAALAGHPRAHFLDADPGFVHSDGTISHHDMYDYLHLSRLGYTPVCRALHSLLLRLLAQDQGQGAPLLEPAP
# Apaf-1 inh = blocks human Apaf-1 apoptosome activity; O14727; reconstituted apoptosome caspase-3 activity, DEVD-Rh110 fluorescence; inhibition, % at 20 µM; 330,000 tested, 0.71% active; active = inhibition of at least 40% at 20 µM;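 note: plate controls were DMSO wells for no effect and DEVD-CHO caspase inhibitor wells for full effect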
#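 Material: biochemical Apaf-1 apoptosome reconstitution. Medium: Hepes buffer, pH 7.5. Also added: cytochrome c activation, bis-DEVD rhodamine 110 substrate. Timing: 30 min compound preincubation, 50 min activation, room temperature. Measured by: rhodamine 110 fluorescence at Ex 480/Em 540 nm.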
# PAFAH1B2 inh = inhibitors of human PAFAH1B2 | P68402 | recombinant PAFAH1B2, FP-rhodamine activity probe, fluorescence polarization | inhibition, % at 3.39 µM | 340,000 tested, 1.2% active | AID 492953;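 active = inhibition above the mean of all tested compounds plus 3 SD, cut at about 24% in these data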;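 note: 0% = enzyme with DMSO and 100% = wells lacking PAFAH1B2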
# Target sequence (P68402 whole entry, looked up): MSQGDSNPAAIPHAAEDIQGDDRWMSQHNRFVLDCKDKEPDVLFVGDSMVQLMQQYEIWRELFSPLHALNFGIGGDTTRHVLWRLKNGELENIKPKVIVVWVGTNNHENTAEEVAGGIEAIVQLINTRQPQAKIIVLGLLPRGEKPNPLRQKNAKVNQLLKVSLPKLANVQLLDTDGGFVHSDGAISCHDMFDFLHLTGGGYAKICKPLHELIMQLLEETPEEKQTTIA
# PAFAH2 confirm = confirmation of human PAFAH2 inhibitors. 2,300 tested, 65% active. recombinant PAFAH2, FP-rhodamine activity probe, fluorescence polarization. AID 493030. inhibition, % at 3.39 µM. shares compounds with PAFAH2 FP inh;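 active = mean inhibition over three repeats above a set limit taken from the earlier primary screen, cut at about 30% in these data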;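 note: inhibitor blocks binding of rhodamine activity probe so polarization falls; 0% = enzyme with DMSO and 100% = wells lacking PAFAH2 protein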
# An asterisk follows results filed as active; · = no result shown.
SMILES,PAFAH2 FP inh,TDP2 absorb,PAFAH1B3 inh,Apaf-1 inh,PAFAH1B2 inh,PAFAH2 confirm
COc1ccc(C2C(C(=O)Nc3cc(Cl)ccc3F)CCC(=O)N2c2ccc(OC)cc2)cc1 (stereo unspecified),·,14,·,·,·,·
O=C1CCCN1C(=O)COc1ccccc1[N+](=O)[O-],30*,-4,3,4,6,19
Cn1cccc1CC(=O)N/N=C/C(Cl)=C/c1ccccc1,-4,-11,4,4,-6,·
CCOC(=O)c1c(C)oc2cc(Br)c(O)c(Br)c12,43*,-12,4,-5,1,31*
Cc1cc(NS(=O)(=O)C2CCN(C(=O)Cc3ccc(Cl)c(Cl)c3)CC2)no1,·,4,·,·,·,·
CCOC(=O)c1c(-c2ccccc2)oc2ccc(OCC(=O)NNC(=O)CCCC(=O)O)cc12,41*,-5,23,1,17,3
CCOc1ccc(N(CC(=O)Nc2c(C)n(C)n(-c3ccccc3)c2=O)S(=O)(=O)c2cccs2)cc1,·,12,·,·,·,·
Cc1cccc(C(=O)Nc2cc(Cl)ccc2-n2cncn2)c1[N+](=O)[O-],39*,7,1,7,2,31*
CCc1ccc(/C=C2\Oc3c(ccc(O)c3CN3CCN(C)CC3)C2=O)cc1,58*,-7,6,-13,7,53*
COc1ccc(C2CC(c3ccccc3)=NN2C(=O)COC(=O)c2cc(S(=O)(=O)N3CCOCC3)ccc2Cl)cc1 (stereo unspecified),31*,8,-15,10,-8,23
O=C(COC(=O)/C=C/c1ccc2c(c1)OCO2)Nc1ccccc1,79*,0,8,13,9,81*
CCOC(=O)CC[C@@H]1CC[C@]2(CCCN(S(=O)(=O)c3ccccc3)C2)O1,·,14,·,·,·,·
CC(NC(=O)COC(=O)c1ccccc1SCC(=O)N1CCCC1)c1ccccc1 (stereo unspecified),51*,-5,1,-6,2,42*
CC(NC(=O)c1ccc(N(C)C)cc1)C1CC2CCC1C2 (stereo unspecified),46*,8,0,·,12,33*
O=C(NNC(=O)C12CC3CC(CC(C3)C1)C2)c1ccccn1,37*,-5,16,-20,8,18
CC1=C[C@]2(C[N+](Cc3ccccc3)=C(N)N2)n2c(=O)n(-c3ccccc3)c(=O)n2C1,·,1,·,·,·,·
COC(=O)[C@]12C[C@H](CC(=O)NCc3cccs3)C(=O)N(Cc3ccc(Cl)cc3Cl)C1=C[C@H](C(C)(C)C)O[C@@H]2C,·,-12,·,·,·,·
CC(C)CCNC(=O)C(c1ccncc1)N(Cc1cccs1)C(=O)Cn1nnc(-c2ccc(F)cc2)n1 (stereo unspecified),40*,15,1,35,3,13
COc1ccc(OC)c(/C=C/C(=O)OCC(=O)NCc2ccccc2)c1,46*,6,3,8,0,28
Cc1ccc(C(=O)N[C@@H](C)CN2C3=NC[C@H](C(C)C)N3C[C@H]2Cc2ccc(O)cc2)cc1Br,1,-1,19,15,8,·
CN1CC=C(c2ccccc2)N(c2ccc(Cl)cc2)C1=O,·,-3,·,·,·,·
COC(=O)c1c(NC(=O)c2ccc(C(=O)c3ccccc3)cc2)sc2c1CC(C)(C)NC2(C)C,·,-3,·,·,·,·
COc1cc(Cn2cc([C@]34C[C@H]5C(=O)N(C)CC(=O)N5[C@H]3N(S(=O)(=O)c3ccccc3)c3ccccc34)c3ccccc32)cc(OC)c1,·,2,·,·,·,·
COc1ccc(NC(=O)c2ccccc2NS(=O)(=O)c2ccc(C)cc2)c([N+](=O)[O-])c1,13,-23,10,6,-1,·
O=C(CC1NC2CCCCC2NC1=O)Nc1cccc(C(F)(F)F)c1 (stereo unspecified),36*,1,-4,-1,-1,14
COC(=O)[C@]12C[C@H](CC(=O)N3CCCC3)C(=O)N(Cc3ccc4c(c3)OCO4)C1=C[C@H](C(C)C)O[C@@H]2C1CC1,·,-1,·,·,·,·
CNS(=O)(=O)c1cccc(C(=O)OCC(=O)Nc2ccc(Cl)cn2)c1,21,11,6,-5,0,·
Cn1cnnc1Sc1ccc(C(=O)OCC(=O)Nc2cc(Cl)cc(Cl)c2)cc1[N+](=O)[O-],4,-5,0,8,-2,·
O=c1cc(-c2ccco2)nc(SCc2cccc(Cl)c2)[nH]1,32*,0,2,2,-3,17
COC(=O)C1CN(Cc2ccc(Cl)cc2)CCS(=O)(=O)N1Cc1cn(Cc2ccccc2)nn1 (stereo unspecified),·,2,·,·,·,·

# Screening data (PubChem)
